TRPN1 ag – zebrafish TRPN1 (NompC) channel agonism; HEK293 zebrafish TRPN1-YFP, Fluo-8 calcium fluorescence; 100% = response to 87 µM carbachol; actives 0.18% (n = 220,000); AID 1424; activation, % at 3 µM;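 active = activation above its plate's cutoff, the mean activation of test wells on that plate plus 3 SD, cut at about 19% in these data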
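Material: zebrafish TRPN1-YFP in HEK293 cells; Doses: single test compound dose, 3 µM nominal, 0.3% DMSO; Timing: dye loading 1 h at 37 °C, then 30 min room temperature; Technique: intracellular calcium fluorescence with Fluo-8; Benchmarks: high carbachol 87 µM, low DMSO alone.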
CRFBP-R2 agonist – agonists of human CRF-binding protein/CRF-R2 receptor complex | HEK293 CRF-R2/CRF-BP, calcium dye fluorescence (FLIPR); percent of saturating CRF peptide response | activation, % at 13.2 µM | actives 0.46% (n = 350,000);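 active = activation of at least 50%, plus an integration ratio under a set limit after plate pattern correction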
V1R ag counter – activates human V1a receptor in oxytocin agonist counter-screen; P37288; CHO-V1R cells, Fluo-8 calcium fluorescence, agonist mode; 0% DMSO, 100% 3 nM vasopressin; activation, % at 3 µM; actives 0.25% (n = 320,000); AID 2797;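 active = activation above the mean activation of all tested compounds plus 3 SD, per screening run, cut at about 20% in these data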;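 note: signal is peak over basal fluorescence ratio across a 100 second FLIPR read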
OXTR agonist – activates the human oxytocin receptor. P30559. CHO-OTR cells, Fluo-8 calcium fluorescence; normalized: DMSO 0%, oxytocin 100%. activation, % at 3 µM. actives 0.32% (n = 320,000). AID 2435;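 active = activation above the mean of all tested compounds plus 3 SD, cutoff set per screening run, cut at about 20% in these data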;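 note: peak over basal fluorescence ratio from a 100 s FLIPR kinetic read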
OXTR potentiator – potentiates the human oxytocin receptor response; P30559; CHO-OTR cells, Fluo-8 calcium fluorescence, potentiator mode; 0% = oxytocin EC15, 100% = EC100; activation, % at 3 µM; actives 0.061% (n = 320,000); AID 2445;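 active = activation above that plate's cutoff, the mean activation of tested compounds plus 3 SD, cut at about 6.6% in these data, passing the limit was not always enough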
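System: human OTR in CHO cells; Also added: sub-maximal oxytocin, roughly EC15; Timing: compound 6 min at room temperature before oxytocin, 100 s read; Technique: Fluo-8 intracellular calcium fluorescence, ex 470-495, em 515-575 nm; Controls: oxytocin EC15 low and EC100 high; Replication: singlicate.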
TRPML3 agonist – activates the human TRPML3 channel; HEK293 TRPML3-YFP, Fluo-8 calcium fluorescence; 100% = the carbachol control signal; activation, % at 3 µM; actives 0.29% (n = 220,000); AID 1448;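 active = activation above its plate's cutoff, the mean activation of the plate's test wells plus 3 SD, cut at about 12% in these data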
Target sequence (Q8TDD5 whole entry, looked up): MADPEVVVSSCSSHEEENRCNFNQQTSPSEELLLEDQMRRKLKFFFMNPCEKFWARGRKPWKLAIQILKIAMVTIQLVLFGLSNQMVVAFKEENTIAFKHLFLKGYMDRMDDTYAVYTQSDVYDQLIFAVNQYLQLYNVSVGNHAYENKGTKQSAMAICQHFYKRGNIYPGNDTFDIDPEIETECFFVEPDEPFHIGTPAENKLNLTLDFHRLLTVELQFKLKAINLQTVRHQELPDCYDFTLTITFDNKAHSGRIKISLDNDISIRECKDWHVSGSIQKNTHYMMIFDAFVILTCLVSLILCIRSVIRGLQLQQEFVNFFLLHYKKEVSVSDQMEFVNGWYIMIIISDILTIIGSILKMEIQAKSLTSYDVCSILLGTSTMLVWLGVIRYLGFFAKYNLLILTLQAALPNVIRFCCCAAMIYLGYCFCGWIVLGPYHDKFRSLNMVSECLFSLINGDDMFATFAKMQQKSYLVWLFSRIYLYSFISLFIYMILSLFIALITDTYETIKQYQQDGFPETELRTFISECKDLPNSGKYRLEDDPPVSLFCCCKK
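Test system: HEK293 cells stably carrying human TRPML3-YFP; Doses: single dose, 3 µM final nominal compound, 0.3% DMSO final; Schedule: dye loading 1 h 37 °C then 30 min ambient, 125 s read; Technique: Fluo-8 calcium fluorescence; Benchmarks: high control carbachol 87 µM, low control DMSO.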
TRPN1 counter – zebrafish TRPN1 agonism as TRPML3 agonist counter-screen; activation, % at 3 µM; AID 1525; actives 10% (n = 310); shares compounds with TRPML3 agonist; HEK293 zebrafish TRPN1-YFP, Fluo-8 calcium fluorescence; scaled: carbachol wells 100%, DMSO wells 0%;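 active = mean activation over replicates above a set limit taken from the earlier TRPN1 channel primary screen, cut at about 19% in these data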
TRPML3 confirm – confirmation of human TRPML3 channel agonists; actives 80% (n = 310); activation, % at 3 µM; shares compounds with TRPML3 agonist; HEK293 TRPML3-YFP, Fluo-8 calcium fluorescence; 100% set by carbachol, 0% by DMSO; AID 1526;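 active = activation above a set limit derived from the earlier primary screen, cut at about 12% in these data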
Numbers stand for hits; n = inactive; x = no result shown. Compounds with a hit are over-represented: about 0.83% of the library has one in this group of screens.

SMILES	TRPN1 ag	CRFBP-R2 agonist	V1R ag counter	OXTR agonist	OXTR potentiator	TRPML3 agonist	TRPN1 counter	TRPML3 confirm
CCCCCc1cc(O)c2c(C)cc(=O)oc2c1	n	n	n	n	n	n	x	x
C[N+](C)(C)C/C=C1/COCO1	n	n	n	n	n	52	n	40
NC(=S)N/N=C/c1cccc(O)c1O	n	n	n	n	n	n	x	x
CCOc1ccc(S(=O)(=O)N2CCCCC2)c(C)c1C	n	n	x	x	x	84	n	77
COc1cccc(CN(Cc2ccco2)C(c2ccc(F)cc2)c2nnnn2C(C)(C)C)c1 (configuration not stated)	n	n	n	n	n	25	n	26
CC1CCCC(C)N1C(=C(Cl)Cl)C(=C1SCCS1)[N+](=O)[O-] (configuration not stated)	n	n	n	n	n	14	n	55
CC(Sc1nnc(CN2CCCC2)n1Cc1ccccc1)C(=O)Nc1ccc(F)cc1Cl (configuration not stated)	x	n	x	x	x	x	x	x
O=C(COC(=O)COc1ccc(Cl)cc1)NCc1ccc2c(c1)OCO2	x	n	n	n	n	x	x	x
CCOC(=O)N1CCC(N2C(=O)c3ccccc3C2Nc2ccc(S(=O)(=O)N3CCCCC3)cc2)CC1 (configuration not stated)	n	x	n	n	n	15	n	n
CN(C)c1ccc(/C=N\NC(=S)SCN2C(=O)C3CCC(C)(C2=O)C3(C)C)cc1 (configuration not stated)	n	n	n	n	n	16	n	n
COc1cc(C(=O)NNC(=S)NC(=O)c2ccc(Cl)cc2)cc(OC)c1OC	n	n	34	37	n	13	44	36
Cc1ccc(N2C(=O)CS/C2=C(\C(Cl)=C(Cl)Cl)[N+](=O)[O-])cc1	n	n	n	n	n	n	x	x
Cc1cc(C)n(-c2nc(C)nc(NCc3ccccc3)n2)n1	n	n	n	n	n	25	n	23
O=C(N/N=C/c1ccc([N+](=O)[O-])cc1)c1cc2ccccc2o1	n	n	n	n	n	n	x	x
CC(NC(=O)COC(=O)C12CC3CC(CC(Br)(C3)C1)C2)c1ccccc1 (configuration not stated)	x	n	n	n	n	x	x	x
Cc1cc(C(C)c2ccccc2)c(O)c(CN2CCOCC2)c1C (configuration not stated)	n	n	n	n	n	16	n	33
CCOc1cc(/C=N/NC(N)=O)ccc1OCC(=O)Nc1ccc(C)c(C)c1	n	n	n	n	n	n	x	x
Fc1ccc(C2CC(c3ccco3)=NN2c2ccccc2)cc1 (configuration not stated)	n	n	n	n	n	n	x	x
COc1ccc(S(=O)(=O)N2CCCCCC2)cc1Br	n	n	x	x	x	106	n	70
CCC(=O)N1CCN(c2ccccc2NC(=S)NC(=O)c2ccco2)CC1	x	n	n	n	n	x	x	x
N#C/C(=C\c1ccc(O)c(O)c1)C(=O)NCCc1ccccc1	x	n	n	n	n	x	x	x
Cc1ccccc1N1CCN(S(=O)(=O)c2ccccc2)CC1	n	n	n	n	n	65	n	36
Cc1ccc(S(=O)(=O)N2C(=S)SCC2(C)C)cc1	n	x	x	x	x	28	n	47
COc1ccc(/C=C2\C(=O)NC(=S)N2C(=O)c2ccc(F)cc2)cc1	n	n	22	20	n	14	n	n
CC12CCC(C(=O)N(CSC(=S)N/N=C\c3ccccc3O)C1=O)C2(C)C (configuration not stated)	n	n	n	n	n	67	n	n
SMILES	TRPN1 ag	CRFBP-R2 agonist	V1R ag counter	OXTR agonist	OXTR potentiator	TRPML3 agonist	TRPN1 counter	TRPML3 confirm
COc1cc(C)ccc1S(=O)(=O)N1CCCCCC1	n	n	n	n	n	94	n	34
O=C(Nc1ccc(Cl)cc1)C1CCCN(C2=NS(=O)(=O)c3ccccc32)C1 (configuration not stated)	x	n	n	n	n	x	x	x
Cc1ccc(N2CCN(S(=O)(=O)N3CCCCC3)CC2)c(C)c1	n	n	n	n	n	37	n	132
COc1ccc(C(=O)NC(=S)NNC(=O)c2c(-c3ccccc3)noc2C)cc1OC	n	n	29	21	n	19	n	24
CN(c1ccc(OCc2nnc(-c3ccccc3)o2)cc1)S(=O)(=O)c1ccccc1	n	n	n	n	n	40	n	37
CCCCC(=O)NNC(=S)NC(=O)c1ccc([N+](=O)[O-])cc1	n	n	n	n	n	n	x	x
O=C(COC(=O)[C@H](Cc1ccccc1)NC(=O)c1ccco1)Nc1ccccc1	x	n	n	n	n	x	x	x
C=CCOc1ccc(C2C(C(=O)c3cccs3)=C(O)C(=O)N2c2nnc(C)s2)cc1 (configuration not stated)	n	n	n	n	n	n	x	x
CCN(CC(=O)Nc1ccc(NC(C)=O)cc1)C(=O)c1ccc(=O)n(C)n1	x	n	n	n	n	x	x	x
C=CCN1C=CC(=C/C=C(/C#N)C(=O)OCC)C=C1	n	71	21	29	n	12	n	14
O=S(=O)(C=C(c1ccccc1)c1ccccc1)c1ccccc1	n	n	n	n	n	83	n	64
COC(=O)c1[nH]c2c(c1C)C(=O)CC(c1cccs1)C2 (configuration not stated)	n	n	n	n	n	26	n	n
COc1ccc(NS(=O)(=O)c2ccc(OC)c(N(C)S(=O)(=O)c3ccc(Cl)cc3)c2)cc1	n	n	n	n	n	69	n	34
CCN(c1ccccc1)S(=O)(=O)c1ccc(F)cc1C	n	n	n	n	n	24	n	50
Cc1cccc(-c2noc(CN(C(C)C)S(=O)(=O)c3ccc(F)cc3)n2)c1	n	n	n	n	n	75	n	56
CC(C)N(C(=O)c1ccc2nc(-c3ccccc3)c(-c3ccccc3)nc2c1)C(C)C	n	n	n	n	n	84	n	104
COc1ccc(S(=O)(=O)N2CCCCCC2)cc1N(C)S(=O)(=O)c1ccc(C)cc1	n	n	n	n	n	55	n	49
O=S(=O)(N1CCCCC1)N1CCN(c2cc(Cl)ccc2Cl)CC1	n	n	n	n	n	19	n	96
CC(=NO)c1ccc2c(c1)Cc1cc([N+](=O)[O-])ccc1-2	x	n	x	x	x	x	x	x
CCCn1c(CCNc2nc(-c3cccc(Br)c3)cs2)nc2ccccc21	x	n	x	x	x	x	x	x
